Data as given in ChEMBL document CHEMBL4007511, “Synthesis and Biological Evaluation of Bile Acid Analogues Inhibitory to Clostridium difficile Spore Germination” (J Med Chem, 2017).
Activity calls are given as the source filed them. No cut-off for these calls is given here.

What was measured:
[1] = tested on: Clostridioides difficile; assay: Antibacterial activity against Clostridium difficile NAP1 assessed as concentration required for complete inhibition of TCA-induced spore germination measured after 20 mins under anaerobic condition; assay type: functional; details: NAP1, 20 min, read-out: MEC
How it was run: (§1)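 Spores (~0.5 McFarland, heat-treated 65 °C for 30 min) inoculated anaerobically into pre-reduced (2–3 h) BHIS (0.5% yeast extract, 0.1% L-cysteine) containing 2000 μM taurocholate plus analogue at varying concentrations; OD600 read each minute for 20 min, normalized to t0. Complete inhibition = relative OD600 ≥0.95 at 20 min; triplicate wells, solvent (DMSO or DMSO/ethanol) controls.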

[2] = tested on: Clostridioides difficile; assay: Induction of spore germination in Clostridium difficile NAP1 at 1500 to 2000 uM measured after 20 mins under anaerobic condition
[3] = tested on: Clostridioides difficile; assay: Inhibition of TCA-induced spore germination in Clostridium difficile NAP1 assessed as compound concentration required for complete inhibition by spectrophotometric method; assay type: functional; details: read-out: MEC; how it was run: as §1
[4] = tested on: Clostridioides difficile; assay: Inhibition of TCA-induced spore germination in Clostridium difficile NAP1 assessed as spore germination at 10 uM measured after 20 mins under anaerobic condition by phase-contrast microscopic analysis relative to control; assay type: functional; parameters: scale not given: the % may be the effect or the level left
How it was run: (§2)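 Heat-treated spores exposed to BHIS with 2000 μM taurocholate plus analogue or DMSO control; t0 samples put on ice at once, t20 samples held 20 min at room temperature then iced; phase-bright spores and phase-dark germinated cells counted by hemocytometer under phase-contrast. % germination of total cells; relative value = (t20−t0) test/(t20−t0) control; triplicate, mean ± SD.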

[5] = in vitro; details: human, Caco-2
[6] = in vitro; details: human, Caco-2; remark: listed apart in the source
[7] = tested on: Clostridioides difficile; assay: Inhibition of TCA-induced spore germination in Clostridium difficile NAP1 at 50 uM measured after 20 mins under anaerobic condition by phase-contrast microscopic analysis; assay type: functional; how it was run: as §2
[8] = human, caco-2, 10 µM
[9] = human, caco-2, 10 µM; remark: listed apart in the source
[10] = biological target: Clostridioides difficile; assay: Inhibition of TCA-induced spore germination in Clostridium difficile NAP1 at 0.2 mM using varying levels of TCA measured after 20 mins under anaerobic condition; assay type: functional
[11] = biological target: Clostridioides difficile; assay: Competitive inhibition of taurocholate-induced spore germination in Clostridium difficile UK1 at 0.2 mM by Michaelis-Menten kinetic analysis; assay type: functional
[12] = tested on: Clostridioides difficile; assay: Inhibition of taurocholate/glycine-induced spore germination in Clostridium difficile 630 preincubated for 15 mins followed by taurocholate/glycine addition measured every minute for 90 mins; assay type: functional

COC(=O)CC[C@@H](C)[C@H]1CC[C@H]2[C@@H]3[C@@H](OC)C[C@@H]4C[C@H](OC)CC[C@]4(C)[C@H]3CC[C@]12C
minimal effective concentration [1]: 500 µM

CO[C@H]1C[C@@H]2C[C@H](O)CC[C@]2(C)[C@H]2CC[C@]3(C)[C@@H]([C@H](C)CCC(=O)O)CC[C@H]3[C@H]12
Activity [2]: Toxic | minimal effective concentration [1]: > 500 µM

COC(=O)CC[C@@H](C)[C@H]1CC[C@H]2[C@@H]3[C@@H](OC)C[C@@H]4C[C@H](O)CC[C@]4(C)[C@H]3CC[C@]12C
minimal effective concentration [1]: 500 µM

C[C@H](CCC(=O)O)[C@H]1CC[C@H]2[C@@H]3[C@@H](O)C[C@@H]4C[C@H](O)CC[C@]4(C)[C@H]3CC[C@]12C [URSODIOL]
minimal effective concentration [3]: 500 µM

C[C@H](CCC(=O)N1CCCC1)[C@H]1CC[C@H]2[C@@H]3[C@H](O)C[C@@H]4C[C@H](O)CC[C@]4(C)[C@H]3CC[C@]12C
minimal effective concentration [1]: 50 µM

CO[C@@H]1CC[C@@]2(C)[C@@H](C1)C[C@@H](OS(=O)(=O)[O-])[C@@H]1[C@@H]2CC[C@]2(C)[C@@H]([C@H](C)CCC(=O)c3nnn[n-]3)CC[C@@H]12.[Na+].[Na+]
Activity [4]: 51% | minimal effective concentration [1]: 25 µM | Papp B→A at 10 µM [5]: 4 nm/s | Papp A→B at 10 µM [6]: 4 nm/s

C[C@H](CCC(C)(C)O)[C@H]1CC[C@H]2[C@H]3[C@H](CC[C@]12C)[C@@]1(C)CC[C@@H](O)C[C@H]1C[C@@]3(C)O
minimal effective concentration [1]: > 1000 µM

CC(=O)O[C@@H]1CC[C@@]2(C)[C@@H](C1)C[C@@H](OC(C)=O)[C@@H]1[C@@H]2CC[C@]2(C)[C@@H]([C@H](C)CCC(N)=O)CC[C@@H]12
minimal effective concentration [1]: 50 µM

C[C@H](CCC(=O)O)[C@H]1CC[C@H]2[C@@H]3[C@H](O)C[C@@H]4C[C@H](O)CC[C@]4(C)[C@H]3CC[C@]12C [CHENODIOL]
minimal effective concentration [1]: 500 µM

COC(=O)CC[C@@H](C)[C@H]1CC[C@H]2[C@@H]3[C@@H](O)C[C@@H]4C[C@H](OC)CC[C@]4(C)[C@H]3CC[C@]12C
minimal effective concentration [1]: 500 µM

COC(=O)CC[C@@H](C)[C@H]1CC[C@H]2[C@@H]3[C@@H](O)C[C@@H]4C[C@H](O)CC[C@]4(C)[C@H]3CC[C@]12C
minimal effective concentration [1]: 50 µM

COC(=O)CC[C@@H](C)[C@H]1CC[C@H]2[C@@H]3[C@H](OC)C[C@@H]4C[C@H](OC)CC[C@]4(C)[C@H]3CC[C@]12C
minimal effective concentration [1]: 500 µM

COC(=O)CC[C@@H](C)[C@H]1CC[C@H]2[C@@H]3C[C@H](O)[C@@H]4C[C@H](O)CC[C@]4(C)[C@H]3CC[C@]12C
minimal effective concentration [1]: 500 µM

CC(=O)O[C@@H]1CC[C@@]2(C)[C@@H](C1)C[C@H](OC(C)=O)[C@@H]1[C@@H]2CC[C@]2(C)[C@@H]([C@H](C)CCC(N)=O)CC[C@@H]12
Activity [2]: Toxic | minimal effective concentration [1]: 50 µM

CO[C@@H]1CC[C@@]2(C)[C@@H](C1)C[C@H](OS(=O)(=O)[O-])[C@@H]1[C@@H]2CC[C@]2(C)[C@@H]([C@H](C)CCC(=O)N3CCCC3)CC[C@@H]12.[Na+]
Activity [4]: 9% | minimal effective concentration [1]: 50 µM | inhibition [7]: Active | Papp [8]: 21 nm/s | Papp [9]: 1 nm/s | Ki [10]: 20 µM

CO[C@@H]1CC[C@@]2(C)[C@@H](C1)C[C@H](O)[C@@H]1[C@@H]2CC[C@]2(C)[C@@H]([C@H](C)CCC(=O)O)CC[C@@H]12
Activity [2]: Toxic | minimal effective concentration [1]: > 500 µM

CCCCNC(=O)CC[C@@H](C)[C@H]1CC[C@H]2[C@@H]3[C@@H](O)C[C@@H]4C[C@H](O)CC[C@]4(C)[C@H]3CC[C@]12C
minimal effective concentration [1]: 500 µM

C[C@H](CCC(=O)NC(C)(C)CO)[C@H]1CC[C@H]2[C@@H]3[C@H](O)C[C@@H]4C[C@H](O)CC[C@]4(C)[C@H]3CC[C@]12C
minimal effective concentration [1]: 500 µM

CO[C@@H]1CC[C@@]2(C)[C@@H](C1)C[C@H](OC)[C@@H]1[C@@H]2CC[C@]2(C)[C@@H]([C@H](C)CCC(=O)O)CC[C@@H]12
Activity [4]: 75% | minimal effective concentration [1]: > 1000 µM

CO[C@@H]1CC[C@@]2(C)[C@@H](C1)C[C@@H](O)[C@@H]1[C@@H]2CC[C@]2(C)[C@@H]([C@H](C)CCC(=O)O)CC[C@@H]12
Activity [2]: Toxic | minimal effective concentration [1]: > 100 µM

COC(=O)CC[C@@H](C)[C@H]1CC[C@H]2[C@H]3[C@H](CC[C@]12C)[C@@]1(C)CC[C@@H](O)C[C@H]1C[C@@]3(C)O
minimal effective concentration [1]: 50 µM

C[C@H](CCC(=O)N1CCCC1)[C@H]1CC[C@H]2[C@@H]3[C@@H](O)C[C@@H]4C[C@H](O)CC[C@]4(C)[C@H]3CC[C@]12C
minimal effective concentration [1]: 100 µM

CCCCNC(=O)CC[C@@H](C)[C@H]1CC[C@H]2[C@@H]3[C@H](O)C[C@@H]4C[C@H](O)CC[C@]4(C)[C@H]3CC[C@]12C
minimal effective concentration [1]: 500 µM

COC(=O)CC[C@@H](C)[C@H]1CC[C@H]2[C@@H]3[C@H](OC)C[C@@H]4C[C@H](O)CC[C@]4(C)[C@H]3CC[C@]12C
minimal effective concentration [1]: 500 µM

C[C@H](CCC(=O)O)[C@H]1CC[C@H]2[C@@H]3[C@@H](OS(=O)(=O)O)C[C@@H]4C[C@H](O)CC[C@]4(C)[C@H]3CC[C@]12C
minimal effective concentration [1]: 3000 µM

COC(=O)CC[C@@H](C)[C@H]1CC[C@H]2[C@@H]3[C@H](O)C[C@@H]4C[C@H](OC)CC[C@]4(C)[C@H]3CC[C@]12C
minimal effective concentration [1]: 500 µM

CO[C@@H]1CC[C@@]2(C)[C@@H](C1)C[C@H](OC)[C@@H]1[C@@H]2CC[C@]2(C)[C@@H]([C@H](C)CCC(=O)N3CCCC3)CC[C@@H]12
minimal effective concentration [1]: 1000 µM

CO[C@@H]1CC[C@@]2(C)[C@@H](C1)C[C@@H](OC)[C@@H]1[C@@H]2CC[C@]2(C)[C@@H]([C@H](C)CCC(=O)N3CCCC3)CC[C@@H]12
minimal effective concentration [1]: 500 µM

C[C@H](CCC(=O)O)[C@H]1CC[C@H]2[C@@H]3C[C@H](O)[C@@H]4C[C@H](O)CC[C@]4(C)[C@H]3CC[C@]12C [HYODEOXYCHOLIC_ACID]
Activity [2]: Toxic | minimal effective concentration [1]: 500 µM

COC(=O)CC[C@@H](C)[C@H]1CC[C@H]2[C@@H]3[C@H](O)C[C@@H]4C[C@H](O)CC[C@]4(C)[C@H]3CC[C@]12C
Activity [4]: 73% | minimal effective concentration [1]: 500 µM | Ki [11]: 44 µM | Ki [10]: 118 µM

C[C@H](CCC(=O)Nc1cccc(S(=O)(=O)O)c1)[C@H]1CC[C@H]2[C@@H]3[C@H](O)C[C@@H]4C[C@H](O)CC[C@]4(C)[C@H]3C[C@H](O)[C@]12C
Activity [4]: 78% | minimal effective concentration [1]: > 1000 µM | IC50 [12]: 58 µM
